In article PMC5741288 (Pain Reports, 2016):

Experiment: Treatment-emergent adverse events, tolerability
Format: in vivo, healthy men
Method in brief: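 Healthy men received single oral tablet doses (part 1: 1–225 mg; part 2: 10, 50 mg) or placebo under double-blind randomisation. Treatment-emergent adverse events were recorded along with clinical laboratory tests, ECG, oral temperature, vital signs and physical examinations, through follow-up.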

For CC(C)(O)c1ccccc1-c1ccc2[nH]c(/C=C/c3ccc(C(F)(F)F)cc3)nc2c1 [JNJ-39439335, trans-2-(2-{2-[2-(4-Trifluoromethyl-phenyl)-vinyl]-1H-benzimidazol-5-yl}-phenyl)-propan-2-ol], the “Doses at which thermohypoesthesia occurred” value (in vivo) was no less than 10 mg, the “Participants with minor or first-degree burns on the hand or the mouth” value (of 79 participants receiving JNJ-39439335) was 7 participants and the “TEAE Agusia” value (part 1, 1 mg (N = 6)) was 0 n (%). For the same compound, the “TEAE Back pain” value (part 1, 1 mg (N = 6)) was 0 n (%), the “TEAE Burning sensation” value (part 1, 1 mg (N = 6)) was 0 n (%) and the “TEAE Chills” value (part 1, 1 mg (N = 6)) was 0 n (%). For the same compound, the “TEAE Dizziness” value (part 1, 1 mg (N = 6)) was 0 n (%), the “TEAE Dizziness postural” value (part 1, 1 mg (N = 6)) was 1 (17) n (%) and the “TEAE Dysgeusia” value (part 1, 1 mg (N = 6)) was 0 n (%). The “TEAE Fatigue” value (part 1, 1 mg (N = 6)) was 1 (17) n (%), the “TEAE Feeling cold” value (part 1, 1 mg (N = 6)) was 0 n (%) and the “TEAE Feeling hot” value (part 1, 1 mg (N = 6)) was 0 n (%). The “TEAE Headache” value (part 1, 1 mg (N = 6)) was 0 n (%), the “TEAE Hematoma” value (part 1, 1 mg (N = 6)) was 0 n (%) and the “TEAE Hyperhidrosis” value (part 1, 1 mg (N = 6)) was 0 n (%). The “TEAE Hypoesthesia” value (part 1, 1 mg (N = 6)) was 0 n (%), the “TEAE Hypogeusia” value (part 1, 1 mg (N = 6)) was 0 n (%) and the “TEAE Nausea” value (part 1, 1 mg (N = 6)) was 0 n (%). The “TEAE Paresthesia” value (part 1, 1 mg (N = 6)) was 0 n (%), the “TEAE Pruritus” value (part 1, 1 mg (N = 6)) was 0 n (%) and the “TEAE Pyrexia” value (part 1, 1 mg (N = 6)) was 0 n (%). The “TEAE Rhinitis” value (part 1, 1 mg (N = 6)) was 0 n (%), the “TEAE Thermal burn” value (part 1, 1 mg (N = 6)) was 0 n (%) and the “TEAE Thermohypoesthesia” value (part 1, 1 mg (N = 6)) was 0 n (%). For the same compound, the “Total no. participants with AEs” value (part 1, 1 mg (N = 6)) was 2 (33) n (%), the “TEAE Agusia” value (part 1, 2 mg (N = 6)) was 0 n (%) and the “TEAE Back pain” value (part 1, 2 mg (N = 6)) was 0 n (%). For the same compound, the “TEAE Burning sensation” value (part 1, 2 mg (N = 6)) was 0 n (%), the “TEAE Chills” value (part 1, 2 mg (N = 6)) was 0 n (%) and the “TEAE Dizziness” value (part 1, 2 mg (N = 6)) was 0 n (%). For the same compound, the “TEAE Dizziness postural” value (part 1, 2 mg (N = 6)) was 0 n (%), the “TEAE Dysgeusia” value (part 1, 2 mg (N = 6)) was 0 n (%) and the “TEAE Fatigue” value (part 1, 2 mg (N = 6)) was 0 n (%). The “TEAE Feeling cold” value (part 1, 2 mg (N = 6)) was 0 n (%), the “TEAE Feeling hot” value (part 1, 2 mg (N = 6)) was 0 n (%) and the “TEAE Headache” value (part 1, 2 mg (N = 6)) was 1 (17) n (%). For the same compound, the “TEAE Hematoma” value (part 1, 2 mg (N = 6)) was 1 (17) n (%), the “TEAE Hyperhidrosis” value (part 1, 2 mg (N = 6)) was 0 n (%) and the “TEAE Hypoesthesia” value (part 1, 2 mg (N = 6)) was 1 (17) n (%). The “TEAE Hypogeusia” value (part 1, 2 mg (N = 6)) was 0 n (%), the “TEAE Nausea” value (part 1, 2 mg (N = 6)) was 0 n (%) and the “TEAE Paresthesia” value (part 1, 2 mg (N = 6)) was 0 n (%). For the same compound, the “TEAE Pruritus” value (part 1, 2 mg (N = 6)) was 0 n (%), the “TEAE Pyrexia” value (part 1, 2 mg (N = 6)) was 0 n (%) and the “TEAE Rhinitis” value (part 1, 2 mg (N = 6)) was 0 n (%). For the same compound, the “TEAE Thermal burn” value (part 1, 2 mg (N = 6)) was 0 n (%), the “TEAE Thermohypoesthesia” value (part 1, 2 mg (N = 6)) was 0 n (%) and the “Total no. participants with AEs” value (part 1, 2 mg (N = 6)) was 3 (50) n (%). For the same compound, the “TEAE Agusia” value (part 1, 5 mg (N = 6)) was 0 n (%), the “TEAE Back pain” value (part 1, 5 mg (N = 6)) was 0 n (%) and the “TEAE Burning sensation” value (part 1, 5 mg (N = 6)) was 0 n (%). For the same compound, the “TEAE Chills” value (part 1, 5 mg (N = 6)) was 0 n (%), the “TEAE Dizziness” value (part 1, 5 mg (N = 6)) was 0 n (%) and the “TEAE Dizziness postural” value (part 1, 5 mg (N = 6)) was 0 n (%). The “TEAE Dysgeusia” value (part 1, 5 mg (N = 6)) was 0 n (%), the “TEAE Fatigue” value (part 1, 5 mg (N = 6)) was 0 n (%) and the “TEAE Feeling cold” value (part 1, 5 mg (N = 6)) was 1 (17) n (%). For the same compound, the “TEAE Feeling hot” value (part 1, 5 mg (N = 6)) was 1 (17) n (%), the “TEAE Headache” value (part 1, 5 mg (N = 6)) was 0 n (%) and the “TEAE Hematoma” value (part 1, 5 mg (N = 6)) was 0 n (%). For the same compound, the “TEAE Hyperhidrosis” value (part 1, 5 mg (N = 6)) was 0 n (%), the “TEAE Hypoesthesia” value (part 1, 5 mg (N = 6)) was 0 n (%) and the “TEAE Hypogeusia” value (part 1, 5 mg (N = 6)) was 0 n (%). The “TEAE Nausea” value (part 1, 5 mg (N = 6)) was 0 n (%), the “TEAE Paresthesia” value (part 1, 5 mg (N = 6)) was 0 n (%) and the “TEAE Pruritus” value (part 1, 5 mg (N = 6)) was 0 n (%). For the same compound, the “TEAE Pyrexia” value (part 1, 5 mg (N = 6)) was 4 (67) n (%), the “TEAE Rhinitis” value (part 1, 5 mg (N = 6)) was 0 n (%) and the “TEAE Thermal burn” value (part 1, 5 mg (N = 6)) was 0 n (%). For the same compound, the “TEAE Thermohypoesthesia” value (part 1, 5 mg (N = 6)) was 0 n (%), the “Total no. participants with AEs” value (part 1, 5 mg (N = 6)) was 4 (67) n (%) and the “TEAE Agusia” value (part 1, 10 mg (N = 6)) was 0 n (%). The “TEAE Back pain” value (part 1, 10 mg (N = 6)) was 0 n (%), the “TEAE Burning sensation” value (part 1, 10 mg (N = 6)) was 0 n (%) and the “TEAE Chills” value (part 1, 10 mg (N = 6)) was 0 n (%). The “TEAE Dizziness” value (part 1, 10 mg (N = 6)) was 1 (17) n (%), the “TEAE Dizziness postural” value (part 1, 10 mg (N = 6)) was 2 (33) n (%) and the “TEAE Dysgeusia” value (part 1, 10 mg (N = 6)) was 0 n (%). For the same compound, the “TEAE Fatigue” value (part 1, 10 mg (N = 6)) was 0 n (%), the “TEAE Feeling cold” value (part 1, 10 mg (N = 6)) was 0 n (%) and the “TEAE Feeling hot” value (part 1, 10 mg (N = 6)) was 0 n (%). For the same compound, the “TEAE Headache” value (part 1, 10 mg (N = 6)) was 1 (17) n (%), the “TEAE Hematoma” value (part 1, 10 mg (N = 6)) was 0 n (%) and the “TEAE Hyperhidrosis” value (part 1, 10 mg (N = 6)) was 1 (17) n (%). The “TEAE Hypoesthesia” value (part 1, 10 mg (N = 6)) was 0 n (%), the “TEAE Hypogeusia” value (part 1, 10 mg (N = 6)) was 0 n (%) and the “TEAE Nausea” value (part 1, 10 mg (N = 6)) was 1 (17) n (%). The “TEAE Orthostatic hypotension” value (part 1, 10 mg (N = 6)) was 2 (33) n (%), the “TEAE Paresthesia” value (part 1, 10 mg (N = 6)) was 1 (17) n (%) and the “TEAE Pruritus” value (part 1, 10 mg (N = 6)) was 1 (17) n (%). For the same compound, the “TEAE Pyrexia” value (part 1, 10 mg (N = 6)) was 5 (83) n (%), the “TEAE Rhinitis” value (part 1, 10 mg (N = 6)) was 2 (33) n (%) and the “TEAE Thermal burn” value (part 1, 10 mg (N = 6)) was 0 n (%). The “TEAE Thermohypoesthesia” value (part 1, 10 mg (N = 6)) was 3 (50) n (%), the “Total no. participants with AEs” value (part 1, 10 mg (N = 6)) was 6 (100) n (%) and the “TEAE Agusia” value (part 1, 15 mg (N = 6)) was 0 n (%). For the same compound, the “TEAE Back pain” value (part 1, 15 mg (N = 6)) was 0 n (%), the “TEAE Burning sensation” value (part 1, 15 mg (N = 6)) was 0 n (%) and the “TEAE Chills” value (part 1, 15 mg (N = 6)) was 0 n (%). For the same compound, the “TEAE Dizziness” value (part 1, 15 mg (N = 6)) was 1 (17) n (%), the “TEAE Dizziness postural” value (part 1, 15 mg (N = 6)) was 1 (17) n (%) and the “TEAE Dysgeusia” value (part 1, 15 mg (N = 6)) was 1 (17) n (%). The “TEAE Fatigue” value (part 1, 15 mg (N = 6)) was 0 n (%), the “TEAE Feeling cold” value (part 1, 15 mg (N = 6)) was 4 (67) n (%) and the “TEAE Feeling hot” value (part 1, 15 mg (N = 6)) was 5 (83) n (%). For the same compound, the “TEAE Headache” value (part 1, 15 mg (N = 6)) was 0 n (%), the “TEAE Hematoma” value (part 1, 15 mg (N = 6)) was 0 n (%) and the “TEAE Hyperhidrosis” value (part 1, 15 mg (N = 6)) was 3 (50) n (%). The “TEAE Hypoesthesia” value (part 1, 15 mg (N = 6)) was 0 n (%), the “TEAE Hypogeusia” value (part 1, 15 mg (N = 6)) was 2 (33) n (%) and the “TEAE Nausea” value (part 1, 15 mg (N = 6)) was 0 n (%). The “TEAE Paresthesia” value (part 1, 15 mg (N = 6)) was 2 (33) n (%), the “TEAE Pruritus” value (part 1, 15 mg (N = 6)) was 1 (17) n (%) and the “TEAE Pyrexia” value (part 1, 15 mg (N = 6)) was 4 (67) n (%). For the same compound, the “TEAE Rhinitis” value (part 1, 15 mg (N = 6)) was 0 n (%), the “TEAE Thermal burn” value (part 1, 15 mg (N = 6)) was 0 n (%) and the “TEAE Thermohypoesthesia” value (part 1, 15 mg (N = 6)) was 5 (83) n (%). For the same compound, the “Total no. participants with AEs” value (part 1, 15 mg (N = 6)) was 6 (100) n (%), the “TEAE Agusia” value (part 1, 15 mg R (N = 6)) was 0 n (%) and the “TEAE Back pain” value (part 1, 15 mg R (N = 6)) was 0 n (%). The “TEAE Burning sensation” value (part 1, 15 mg R (N = 6)) was 0 n (%), the “TEAE Chills” value (part 1, 15 mg R (N = 6)) was 0 n (%) and the “TEAE Dizziness” value (part 1, 15 mg R (N = 6)) was 0 n (%). The “TEAE Dizziness postural” value (part 1, 15 mg R (N = 6)) was 0 n (%), the “TEAE Dysgeusia” value (part 1, 15 mg R (N = 6)) was 0 n (%) and the “TEAE Fatigue” value (part 1, 15 mg R (N = 6)) was 0 n (%). The “TEAE Feeling cold” value (part 1, 15 mg R (N = 6)) was 3 (50) n (%), the “TEAE Feeling hot” value (part 1, 15 mg R (N = 6)) was 3 (50) n (%) and the “TEAE Headache” value (part 1, 15 mg R (N = 6)) was 0 n (%). The “TEAE Hematoma” value (part 1, 15 mg R (N = 6)) was 0 n (%), the “TEAE Hyperhidrosis” value (part 1, 15 mg R (N = 6)) was 0 n (%) and the “TEAE Hypoesthesia” value (part 1, 15 mg R (N = 6)) was 1 (17) n (%). For the same compound, the “TEAE Hypogeusia” value (part 1, 15 mg R (N = 6)) was 0 n (%), the “TEAE Nausea” value (part 1, 15 mg R (N = 6)) was 0 n (%) and the “TEAE Paresthesia” value (part 1, 15 mg R (N = 6)) was 2 (33) n (%). For the same compound, the “TEAE Pruritus” value (part 1, 15 mg R (N = 6)) was 0 n (%), the “TEAE Pyrexia” value (part 1, 15 mg R (N = 6)) was 2 (33) n (%) and the “TEAE Rhinitis” value (part 1, 15 mg R (N = 6)) was 0 n (%). The “TEAE Thermal burn” value (part 1, 15 mg R (N = 6)) was 0 n (%), the “TEAE Thermohypoesthesia” value (part 1, 15 mg R (N = 6)) was 2 (33) n (%) and the “Total no. participants with AEs” value (part 1, 15 mg R (N = 6)) was 6 (100) n (%). For the same compound, the “TEAE Agusia” value (part 1, 30 mg (N = 5)) was 0 n (%) and the “TEAE Back pain” value (part 1, 30 mg (N = 5)) was 2 (40) n (%).
